The nature of series [1]: Half life in Wistar rat plasma at 10 mg/kg, po. The class given is ADME, organism-based. On the set-up: dose 10 mg/kg, route oral. In a few lines: (§1)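 Female Wistar rats given a single oral dose of 10 mg/kg in 10% DMSO. Plasma and liver sampled at eight time points over 24 h, three animals killed per time point. Drug levels measured by LC-MS/MS with an internal standard. […] Values are means ± SD (n = 3).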

The subject of series [2] is Rattus norvegicus. In words: Reduction in plasma triglycerides in obese ZDF rat at 30 mg/kg, po for 3 days measured 4 hrs post last dose. The class given is functional, organism-based. On the set-up: dose 30 mg/kg. In a few lines: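 Female obese ZDF rats, eight weeks old, dosed orally for 3 days with 30 mg/kg in 5% ethanol/5% solutol/90% PBS (n = 8); controls got vehicle, with lean controls alongside. Four hours after the last dose, aortic blood taken under isoflurane. Triglycerides measured by GPD-PAP method; means ± SEM.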

Series [3] can be described thus: Drug concentration in Wistar rat plasma at 10 mg/kg, po measured 6 hrs post dose. The arrangement: dose 10 mg/kg, route oral. The class given is ADME, organism-based. To be noted: read-out: Drug uptake. Summed up:
as §1

Series [4] is described as follows: Oral bioavailability in Wistar rat at 10 mg/kg. The class given is ADME, organism-based. To be noted: in vivo.
Series [5] in a line: AUC (0 to infinity) in Wistar rat plasma at 3 mg/kg, iv. The class given is ADME, organism-based. On the set-up: dose 3 mg/kg, route intravenous, time infinity. Summed up: (§2)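 Wistar rats given an intravenous bolus of 3 mg/kg in 5% solutol solution. Plasma sampled at eight time points over 24 h. Drug quantified by LC-MS/MS against an internal standard. C0h is the concentration immediately after dosing; AUC0-inf, clearance, t1/2 and Vdss were also derived.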

A short description of series [6]: Tmax in Wistar rat plasma at 10 mg/kg, po. The arrangement: dose 10 mg/kg, route oral. The class given is ADME, organism-based. Summed up: as §1
Series [7] is described as follows: Half life in Wistar rat plasma at 3 mg/kg, iv. The arrangement: dose 3 mg/kg, route intravenous. The class given is ADME, organism-based. In a few lines:
as §2

Series [8] can be described thus: Cmax in Wistar rat plasma at 10 mg/kg, po. The class given is ADME, organism-based. The arrangement: dose 10 mg/kg, route oral. Summed up: as §1
Series [9] in a line: Half life in Wistar rat liver at 10 mg/kg, po. The class given is ADME, organism-based. The arrangement: dose 10 mg/kg, route oral. Summed up:
as §1

Series [10] can be described thus: Inhibition of N-terminal His-tagged rat recombinant ACC2 expressed in high five insect cells by ATP consumption assay.
Series [11] can be described thus: Cmax in Wistar rat liver at 10 mg/kg, po. The class given is ADME, organism-based. On the set-up: dose 10 mg/kg, route oral. Summed up: as §1
The test system of series [12] is Rattus norvegicus. Briefly: Stimulation of fat oxidation in Wistar rat assessed as decrease in respiratory quotient at 50 mg/kg, po administered 2 hrs before lipid load. The arrangement: dose 50 mg/kg. The class given is functional, organism-based. In a few lines:
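Female Wistar rats housed singly in calorimetry cages, acclimated at least 12 h. Dosed orally with 50 mg/kg or vehicle. Two hours later, oral 10 mL/kg 20% Lipofundin MCT (2 g fat/kg) or PBS. O₂ and CO₂ measured every 17 min per cage for 1 min. RQ is CO₂ production/O₂ consumption.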

A short description of series [13]: Ratio of AUC (0 to infinity) in liver to plasma of Wistar rat at 10 mg/kg, po. The class given is ADME, organism-based. The arrangement: dose 10 mg/kg, route oral. In a few lines:
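Female Wistar rats received a single oral 10 mg/kg dose in 10% DMSO. Plasma and liver were sampled at eight time points over 24 h, with three animals killed per time point. Drug levels were measured by LC-MS/MS against an internal standard. Liver/plasma ratio was calculated from AUC0-inf.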

Series [14] deals with T1, Peroxisome proliferator-activated receptor gamma (Homo sapiens) (UniProt P37231).
T1 sequence (whole entry): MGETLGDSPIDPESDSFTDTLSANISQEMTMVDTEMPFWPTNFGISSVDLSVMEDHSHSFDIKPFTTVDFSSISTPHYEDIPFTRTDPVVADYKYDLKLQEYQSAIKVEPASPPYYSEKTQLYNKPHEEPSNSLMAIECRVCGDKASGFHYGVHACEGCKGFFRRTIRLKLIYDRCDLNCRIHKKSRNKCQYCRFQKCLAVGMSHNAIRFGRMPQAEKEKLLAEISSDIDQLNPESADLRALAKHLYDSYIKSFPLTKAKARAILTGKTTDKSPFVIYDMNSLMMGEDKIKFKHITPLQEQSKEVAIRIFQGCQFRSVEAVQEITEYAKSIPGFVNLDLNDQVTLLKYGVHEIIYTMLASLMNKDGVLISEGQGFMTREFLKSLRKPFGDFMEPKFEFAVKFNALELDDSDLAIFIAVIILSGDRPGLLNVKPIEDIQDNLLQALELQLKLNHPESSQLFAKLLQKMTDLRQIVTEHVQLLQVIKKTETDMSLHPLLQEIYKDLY
Briefly: Inhibition of PPARgamma.

The nature of series [15]: AUC (0 to infinity) in Wistar rat plasma at 10 mg/kg, po. The class given is ADME, organism-based. On the set-up: time infinity, dose 10 mg/kg, route oral. In a few lines: as §1
The target in series [16] is T2, Peroxisome proliferator-activated receptor alpha (Homo sapiens) (UniProt Q07869).
T2 sequence (whole entry): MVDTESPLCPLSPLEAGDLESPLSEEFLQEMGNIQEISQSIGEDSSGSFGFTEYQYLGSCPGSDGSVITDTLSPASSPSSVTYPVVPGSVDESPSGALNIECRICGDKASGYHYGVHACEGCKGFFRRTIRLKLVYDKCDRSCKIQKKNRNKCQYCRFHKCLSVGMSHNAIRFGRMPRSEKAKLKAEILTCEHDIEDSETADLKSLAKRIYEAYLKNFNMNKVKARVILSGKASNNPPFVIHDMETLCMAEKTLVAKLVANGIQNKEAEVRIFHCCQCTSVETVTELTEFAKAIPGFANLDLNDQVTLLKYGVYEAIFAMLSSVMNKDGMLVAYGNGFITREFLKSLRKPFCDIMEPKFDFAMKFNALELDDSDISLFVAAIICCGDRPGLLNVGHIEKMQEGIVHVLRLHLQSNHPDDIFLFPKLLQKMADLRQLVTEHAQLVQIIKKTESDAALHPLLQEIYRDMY
Briefly: Inhibition of PPARalpha.

Active and inactive are the calls of the source. No cut-off for these calls is given here.

As to `CC(=O)N[C@@H](C)CCc1ccc(Oc2ccc(OC(C)C)nc2)cc1`, the half-life in series [1] was 1.8 h; in series [7] it was 1.5 h; in series [9] it was 3 h. In addition, the outcome in the series on Rattus norvegicus [2] and in the series on Rattus norvegicus [12] was Active. Besides, in series [3], the concentration at 6 h worked out at 1.59 µM. The molecule also had a bioavailability in [4] of 98%. Further, the AUC(0-inf) in series [5] was found to be 5.6 µM·h; in [15] it was 19 µM·h. Further, the Tmax in series [6] is 2 h. Moreover, the Cmax was determined as 3.5 µM in series [8] and 21.8 µM in series [11]. Further, the IC50 in [10] turned out to be 400 nM. The Kp in [13] was determined as 6. The inhibition result in [14] and in series [16] was “inactive” throughout.

A word on the half-life: it is the time in which the quantity being followed falls by half. What is called bioavailability is dose-corrected exposure relative to a reference, in per cent. Read a low bioavailability as poor availability. By AUC(0-inf) is commonly meant total exposure, with the tail of the curve extrapolated. In general, Tmax refers to the time at which the peak concentration occurs. The term Cmax denotes the maximum level reached in the sampled fluid or tissue. One may read the IC50 as the concentration needed to halve the response being measured. For orientation: Kp means tissue or fluid exposure divided by exposure in the circulation.

The record behind these values is ChEMBL document CHEMBL1629448, “Identification and synthesis of novel inhibitors of acetyl-CoA carboxylase with in vitro and in vivo efficacy on fat oxidation” (J Med Chem, 2010).
